# Screening data deposited in PubChem BioAssay by several laboratories.
# Cl transport mod: KCC2 (human) Cl- transport modulation | 190,000 compounds, 2.2% hits | Q9H2X9 | AID 1456 | B-score of Tl+ flux slope (higher = more flux/activation; lower = inhibition) at 10 µM | KCC2 cells, thallium flux FluoZin-2 fluorescence;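 active = thallium flux slope and its plate-corrected score both differing from the plate sample mean at a set confidence after two filtering rounds, in either direction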;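 note: slope of fluorescence scaled to starting intensity during 10 to 20 s after thallium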
# Rad51 HR inh: Rad51 (human) homologous recombination inhibition; AID 1385; hRad51 DNA strand exchange, fluorescence dequenching; Q06609; 200,000 compounds, 0.085% hits; inhibition, % at 10 µM;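 active = inhibition above 40% at the single screening dose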
# Target sequence (Q06609 whole entry, looked up): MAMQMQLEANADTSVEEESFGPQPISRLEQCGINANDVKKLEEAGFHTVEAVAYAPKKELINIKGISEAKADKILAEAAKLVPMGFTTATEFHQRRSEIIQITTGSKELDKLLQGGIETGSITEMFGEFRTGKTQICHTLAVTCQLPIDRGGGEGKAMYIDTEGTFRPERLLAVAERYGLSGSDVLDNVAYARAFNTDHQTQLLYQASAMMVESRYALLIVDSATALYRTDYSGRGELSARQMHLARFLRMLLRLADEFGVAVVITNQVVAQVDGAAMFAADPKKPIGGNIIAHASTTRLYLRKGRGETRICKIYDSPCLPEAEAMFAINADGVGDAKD
#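 Test system – preformed human Rad51 ssDNA filaments · Reagent – Donor/quencher-labelled 47-bp dsDNA substrate · Incubation – 37 °C 15-min filament assembly, 30-min compound preincubation, 15-min exchange · Signal – FRET fluorescence dequenching, excitation 485 nm, emission 520 nm · Read-out – percent inhibition from fluorescence, normalised to plate control and blank means · Benchmarks – plate control and blank wells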
# PKD1 inh: blocks activity of human protein kinase D1 | Q15139 | PKD1 kinase fluorescence polarization assay | inhibition, % (concentration not given with the values) | 200,000 compounds, 0.056% hits | AID 797; in the data active = inhibition above about 50%
# ROMK mod: modulators of human ROMK potassium channel; B-score at 10 µM; P48048; 130,000 compounds, 2% hits; Tet-inducible ROMK, thallium flux fluorescence; actives lie on both sides;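 active = signal ratio slope over the read window, or its plate-corrected B-score, at least 3 SD from the plate mean, either direction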;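 note: B-score of the F/F0 ratio slope over 7 to 12 s after thallium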
# Target sequence (P48048 whole entry, looked up): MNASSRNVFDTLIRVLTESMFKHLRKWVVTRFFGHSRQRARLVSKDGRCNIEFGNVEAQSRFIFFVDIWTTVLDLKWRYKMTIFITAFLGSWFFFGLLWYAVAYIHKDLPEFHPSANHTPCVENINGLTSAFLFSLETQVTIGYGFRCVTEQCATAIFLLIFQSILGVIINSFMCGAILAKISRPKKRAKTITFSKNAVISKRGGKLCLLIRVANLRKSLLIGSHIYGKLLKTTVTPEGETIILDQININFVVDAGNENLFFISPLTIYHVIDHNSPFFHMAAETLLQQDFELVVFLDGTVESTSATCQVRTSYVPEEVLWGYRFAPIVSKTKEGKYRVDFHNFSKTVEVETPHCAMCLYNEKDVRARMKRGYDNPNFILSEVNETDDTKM
# KCC2 secondary: KCC2 (human) modulation, secondary assay; shares compounds with Cl transport mod; 3,700 compounds, 15% hits; AID 1713; HEK293-KCC2, thallium flux, FluoZin2 fluorescence; active compounds read high; normalised thallium flux (F/F0 slope) at 10 µM;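 active = thallium flux slope above the same plate's solvent-only control mean plus 3 SD; inconclusive = the two replicate wells disagree; inactive = no significant difference from solvent-only control wells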
# KCC2 bumet counter: thallium flux persisting under bumetanide in KCC2 cells, counter-screen secondary assay | 3,700 compounds, 49% hits | AID 1714 | normalized thallium flux at 10 µM | HEK293-KCC2 + bumetanide/ouabain, thallium flux FluoZin2; active compounds read high | shares compounds with Cl transport mod;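 active = thallium entry rate above the same plate's blocked-transporter control wells by more than 3 SD; inconclusive = the two repeat wells disagree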;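 note: raw slope of fluorescence over initial fluorescence between 10 and 20 s after thallium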
# KCC2 sec2: KCC2 (human) modulation, second secondary assay; shares compounds with Cl transport mod; HEK293-KCC2, thallium flux FluoZin2 fluorescence; actives lie on both sides; F/F0 rise rate, 10–20 s post-thallium; normalized thallium flux at 10 µM; 3,700 compounds, 23% hits;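 active = thallium flux slope more than 3 SD above or below the plate's solvent-only control mean, mostly below; inconclusive = the two repeat wells disagreed; inactive = no significant shift from solvent-only controls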
# HEK counter1: parental HEK flux effect, counter-screen; shares compounds with Cl transport mod; HEK293 parental cells, thallium flux FluoZin2, ouabain; baseline-ratio fluorescence slope, 10–20 s after thallium; thallium flux rate (normalised fluorescence) at 10 µM; 3,700 compounds, 46% hits; AID 1716;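 active = thallium flux rate significantly above the same plate's solvent-only control wells, beyond their mean plus 3 SD; inconclusive = the two replicate wells gave conflicting results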
# KCC2 ouabain: modulates human KCC2 on retest with ouabain | shares compounds with Cl transport mod | HEK293-KCC2, thallium flux FluoZin2 fluorescence; bidirectional: low = inhibitor, high = activator | raw Tl+ flux slope (below DMSO = inhibition, above = activation) at 10 µM | 3,700 compounds, 48% hits | AID 1717;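 active = thallium flux slope beyond 3 SD from same-plate DMSO control mean in most replicates, usually higher, sometimes lower; inconclusive = repeat tests gave conflicting results; inactive = no significant difference from controls in most replicates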;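 note: slope of initial-normalized fluorescence between seconds 10 and 20 after thallium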
# HEK counter2: acts in parental HEK cells, second KCC2 counter-screen; shares compounds with Cl transport mod; HEK293 parental, thallium flux FluoZin-2 fluorescence slope; thallium flux slope at 10 µM; 3,700 compounds, 33% hits; AID 1718;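 active = thallium flux slope above the same plate's solvent-control mean plus 3 SD in both duplicate wells; inconclusive = duplicate wells that disagreed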;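 note: run without ouabain in cells lacking the KCC2 cotransporter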
# Numbers stand for hits; . = inactive; ? = inconclusive; / = no result shown. Hits are enriched below; roughly 3% of the tested compounds scored in any of these assays.
SMILES,Cl transport mod,Rad51 HR inh,PKD1 inh,ROMK mod,KCC2 secondary,KCC2 bumet counter,KCC2 sec2,HEK counter1,KCC2 ouabain,HEK counter2
CC(C)CN(C(=O)CSc1nnnn1-c1ccccc1)c1c(N)n(CC(C)C)c(=O)[nH]c1=O,.,.,.,.,/,/,/,/,/,/
CC(C)OC(=O)CSc1ncnc2c1cnn2Cc1ccccc1,-3.55,.,.,/,.,.,.,.,.,.
N#C/C(=N\Nc1ccccc1Cl)C(=O)c1ccccc1,-4.4,/,.,/,.,.,.,?,0.015,.
COc1ccc(C2=NN(C(=O)c3cccs3)C(O)(C(F)(F)F)C2)cc1 (stereo not drawn),4.86,.,.,/,?,0.00934,.,?,.,.
O=C(NC(=S)NCc1ccccc1)c1ccccc1,22.2,.,.,.,.,0.036,0.0427,0.0292,0.0378,0.0299
O=[N+]([O-])c1cc(C(F)(F)F)ccc1N1CCCNCC1,.,/,.,.,/,/,/,/,/,/
Cc1nn2c3ccccc3nc2n(Cc2ccccc2)c1=O,.,/,.,/,/,/,/,/,/,/
O=C1Nc2ccccc2S/C1=C/Nc1cccc(Cl)c1,/,.,.,.,.,?,.,.,0.015,.
COCCNC(=O)COc1ccc(C)cc1C,-4.4,.,.,.,.,.,.,.,.,?
COc1ccccc1NC(=O)c1ccc(COc2ccccc2OC)o1,-3.74,.,.,/,.,?,?,.,?,.
Cc1cc(C)cc(C(=O)Nc2ccc(N3CCN(S(C)(=O)=O)CC3)cc2)c1,.,.,.,.,/,/,/,/,/,/
Fc1ccc(OCc2nc(-c3ccc(Br)o3)no2)c(F)c1,/,.,.,/,.,.,.,.,0.015,.
O=C(/C=C/c1ccco1)N1CCC(Cc2ccccc2)CC1,-4.9,.,.,.,.,.,0.021,.,0.014,.
O=C(CN1CCC(NC(=O)c2ccccc2Cl)CC1)NCc1ccco1,/,.,.,/,/,/,/,/,/,/
O=C(COC(=O)CNS(=O)(=O)c1ccc(F)c(F)c1F)Nc1ccc(OC(F)F)cc1,.,.,.,.,/,/,/,/,/,/
N#CC1=C(N)SC(N)=C(C#N)C1c1ccc([N+](=O)[O-])cc1,.,/,.,.,/,/,/,/,/,/
COC(=O)Cn1c(C)c(C#N)c2ccccc21,.,.,.,/,/,/,/,/,/,/
O=C(NC(=S)NCc1ccco1)c1ccccc1,18.6,.,.,.,?,0.0364,.,0.0146,.,0.0129
COC(=O)/C=C1\SC(N2CCOCC2)=C(c2ccc(OC)cc2)C1=O,/,/,.,/,/,/,/,/,/,/
Cc1cc(NC(=O)CSc2ccc(-c3cccc([N+](=O)[O-])c3)nn2)no1,.,.,.,.,/,/,/,/,/,/
CC(OC(=O)c1ccccc1NCc1ccco1)C(=O)Nc1ncc(Cl)cc1Cl (stereo not drawn),-3,.,.,/,.,.,.,.,?,?
CCCn1c(=O)c2ccccc2n2c(SCCOc3ccccc3)nnc12,-4.9,.,.,/,.,0.00277,?,0.0047,?,0.00772
O=C1C(Cl)=C(Nc2ccccc2)C(=O)c2ccccc21,4.45,.,.,.,.,.,.,.,.,.
COc1ccc(CC(=O)Nc2ccc(-c3nc4cc(C)ccc4o3)c(O)c2)cc1OC,-5.4,/,.,/,.,.,.,.,.,.
Cc1noc(C)c1C(=O)N1CCN(c2ccc(OCc3ccccc3)cc2)CC1,.,.,/,.,/,/,/,/,/,/
SMILES,Cl transport mod,Rad51 HR inh,PKD1 inh,ROMK mod,KCC2 secondary,KCC2 bumet counter,KCC2 sec2,HEK counter1,KCC2 ouabain,HEK counter2
Cc1scc(C(=O)N/N=C/c2ccc(OC(C)C)cc2)c1C,.,.,.,.,/,/,/,/,/,/
CSc1ccccc1NC(=S)N/N=C/c1cccn1Cc1ccc(F)cc1,4.14,.,.,.,.,0.0106,.,0.0106,.,0.0135
c1ccc(CCc2nn3c(Cc4ccccc4)nnc3s2)cc1,-2.7,.,.,/,.,.,.,.,0.018,.
COc1ccc(/C=C/C(=O)NC(=S)N2CCSCC2)cc1,8.69,.,.,.,.,0.034,.,0.0159,0.0249,0.0175
C=C(C)C1CC=C(C)/C(=N\NC(=S)Nc2ccc(C)cc2)C1 (stereo not drawn),4.62,.,.,.,.,0.0222,.,0.0119,0.0402,0.0112
C=CCNC(=S)N/N=C(\C)c1cccc(NC(C)=O)c1,.,.,.,.,/,/,/,/,/,/
Cc1cc(=O)[nH]c(-c2cccnc2)n1,.,.,.,.,/,/,/,/,/,/
Cc1ccc(-n2c(-c3ccco3)n[nH]c2=S)cc1,.,.,.,.,/,/,/,/,/,/
O=C(NC(=S)Nc1ccc2oc(=O)ccc2c1)c1cc2ccccc2o1,35.1,.,/,/,0.0163,0.0487,.,0.0366,?,0.0172
CCC(=O)c1cc(F)c(N2CCN(C(=O)Cc3ccccc3)CC2)cc1C,-2.9,.,.,/,.,.,.,.,0.018,?
O=C(c1ccco1)N1CCN(S(=O)(=O)c2ccc(S(=O)(=O)NC3CC3)cc2)CC1,.,.,.,/,/,/,/,/,/,/
CC(=O)c1sc(-c2ccc(F)cc2)cc1NS(=O)(=O)c1ccc(C)cc1,10,.,/,/,.,.,.,.,.,.
CCOC(=O)COc1c(Cl)cc(C2NC(=S)NC(c3ccccc3)=C2C(C)=O)cc1OCC (stereo not drawn),.,.,.,/,/,/,/,/,/,/
NNC(=O)CS(=O)(=O)c1ccc(Cl)cc1,.,.,/,/,/,/,/,/,/,/
O=C(c1ccc(COc2ccccc2Cl)o1)N1CCN(Cc2ccc3c(c2)OCO3)CC1,.,.,.,.,.,.,.,.,?,.
CCCNC(=O)N1CCN(c2nc(C(C)C)c3c(c2C#N)CC(C)(C)OC3)CC1,/,.,.,/,/,/,/,/,/,/
O=C(N=Nc1ccc(NOC(=O)c2ccccc2Br)cc1)c1ccccc1O,4.2,.,.,.,.,0.021,.,0.013,?,.
CCc1nnc(NC(=O)C2CCCN(S(=O)(=O)c3ccccc3)C2)s1 (stereo not drawn),/,.,.,.,?,.,.,.,.,.
O=C(CN(Cc1ccccc1)S(=O)(=O)c1ccc2c(c1)OCCO2)Nc1ccc2c(c1)OCCO2,/,.,.,/,.,.,0.025,0.0062,?,.
Cc1cc(C(=O)NNc2ccc(F)cc2)no1,.,.,/,/,/,/,/,/,/,/
COC(=O)c1ccccc1NC(=O)c1cc2sccc2n1C,8.3,.,.,.,.,.,.,.,.,.
O=C(NC1CCCCC1)C(c1ccncc1)N(Cc1ccccc1)C(=O)c1ccc(-c2ccccc2)[nH]1 (stereo not drawn),.,/,.,/,/,/,/,/,/,/
